Data from ChEMBL document CHEMBL1781919, “Synthesis and anticonvulsant properties of 1-(amino-N-arylmethanethio)-3-(1-substituted benzyl-2, 3-dioxoindolin-5-yl) urea derivatives” (Eur J Med Chem, 2011).
Active and inactive are the calls of the source. No cut-off for these calls is given here.

Experiments:
[1] = test system: Mus musculus; test: Anticonvulsant activity in mouse assessed as protection against electrically-induced seizure at 100 mg/kg, ip after 0.5 hrs by 6Hz psychomotor seizure test; format: functional, organism-based; parameters: dose 100 mg/kg
Outline: (§1)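 Mice pretreated by i.p. injection at 100 mg/kg, then challenged through corneal electrodes at 6 Hz, 32 mA for 3 s, which elicits a psychomotor seizure in 97% of animals. Four mice per time point. Score is N/F, the number of animals protected over the number tested. Testing run under the NINDS Anticonvulsant Screening Program.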

[2] = test system: Mus musculus; test: Anticonvulsant activity in mouse assessed as protection against maximal electroshock-induced seizures at 30 mg/kg, ip after 4 hrs; format: functional, organism-based; parameters: dose 30 mg/kg
Outline: (§2)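 Mouse Test 1: i.p. dosing at 0.01 mL/g. Sets of one, three and one animals receive 30, 100 and 300 mg/kg respectively, each tested at 0.5 h and 4.0 h. Score is N/F, the number of animals protected over the number tested. Screening performed by NINDS following the ADD program protocol.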

[3] = test system: Mus musculus; test: Anticonvulsant activity in mouse assessed as protection against subcutaneous pentylenetetrazole-induced seizures at 100 mg/kg, ip after 0.5 hrs; format: functional, organism-based; parameters: dose 100 mg/kg
[4] = test system: Mus musculus; test: Neurotoxicity in mouse assessed as minimum motor impairment at 30 mg/kg, ip after 4 hrs by rotarod test; format: toxicity, organism-based; parameters: dose 30 mg/kg, route intraperitoneal; details: in vivo
Outline: (§3)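 Rotorod test for minimal motor impairment in mice given 30, 100 or 300 mg/kg i.p. at 0.01 mL/g, using sets of one, three and one animals, at 0.5 h and 4.0 h. Animals are observed at each dose and time. Score is N/F, the number showing toxicity over the number tested.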

[5] = test system: Mus musculus; test: Anticonvulsant activity in mouse assessed as protection against electrically-induced seizure at 100 mg/kg, ip after 1 hr by 6Hz psychomotor seizure test; format: functional, organism-based; parameters: dose 100 mg/kg; outline: as §1
[6] = test system: Mus musculus; test: Anticonvulsant activity in mouse assessed as protection against subcutaneous pentylenetetrazole-induced seizures at 30 mg/kg, ip after 4 hrs; format: functional, organism-based; parameters: dose 30 mg/kg
[7] = test system: Mus musculus; test: Neurotoxicity in mouse assessed as electrically-induced clonic seizures at 100 mg/kg, ip after 0.5 hrs by rotarod test; format: toxicity, organism-based; parameters: dose 100 mg/kg, route intraperitoneal; details: in vivo
Outline: (§4)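 Rotorod toxicity in mice given 100 mg/kg i.p., four per time point, alongside the 6 Hz test. The endpoint is inability to maintain balance on the rotorod. Score is N/F, the number of animals showing toxicity over the number tested.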

[8] = test system: Mus musculus; test: Anticonvulsant activity in mouse assessed as protection against maximal electroshock-induced seizures at 300 mg/kg, ip after 0.5 hrs; format: functional, organism-based; parameters: dose 300 mg/kg; outline: as §2
[9] = test system: Mus musculus; test: Neurotoxicity in mouse assessed as electrically-induced clonic seizures at 100 mg/kg, ip after 1 hr by rotarod test; format: toxicity, organism-based; parameters: dose 100 mg/kg, route intraperitoneal; details: in vivo; outline: as §4
[10] = test system: Mus musculus; test: Anticonvulsant activity in mouse assessed as protection against electrically-induced seizure at 100 mg/kg, ip after 0.25 hrs by 6Hz psychomotor seizure test; format: functional, organism-based; parameters: dose 100 mg/kg; outline: as §1
[11] = test system: Mus musculus; test: Anticonvulsant activity in mouse assessed as protection against subcutaneous pentylenetetrazole-induced seizures at 30 mg/kg, ip after 0.5 hrs; format: functional, organism-based; parameters: dose 30 mg/kg
[12] = test system: Mus musculus; test: Anticonvulsant activity in mouse assessed as protection against maximal electroshock-induced seizures at 100 mg/kg, ip after 0.5 hrs; format: functional, organism-based; parameters: dose 100 mg/kg; outline: as §2
[13] = test system: Mus musculus; test: Neurotoxicity in mouse assessed as minimum motor impairment at 300 mg/kg, ip after 4 hrs by rotarod test; format: toxicity, organism-based; parameters: dose 300 mg/kg, route intraperitoneal; details: in vivo; outline: as §3
[14] = test system: Mus musculus; test: Neurotoxicity in mouse assessed as electrically-induced clonic seizures at 100 mg/kg, ip after 2 hrs by rotarod test; format: toxicity, organism-based; parameters: dose 100 mg/kg, route intraperitoneal; details: in vivo; outline: as §4
[15] = test system: Mus musculus; test: Neurotoxicity in mouse assessed as electrically-induced clonic seizures at 100 mg/kg, ip after 4 hrs by rotarod test; format: toxicity, organism-based; parameters: dose 100 mg/kg, route intraperitoneal; details: in vivo; outline: as §4
[16] = test system: Mus musculus; test: Neurotoxicity in mouse assessed as minimum motor impairment at 100 mg/kg, ip after 4 hrs by rotarod test; format: toxicity, organism-based; parameters: dose 100 mg/kg, route intraperitoneal; details: in vivo; outline: as §3
[17] = test system: Mus musculus; test: Neurotoxicity in mouse assessed as minimum motor impairment at 100 mg/kg, ip after 0.5 hrs by rotarod test; format: toxicity, organism-based; parameters: dose 100 mg/kg, route intraperitoneal; details: in vivo; outline: as §3
[18] = test system: Mus musculus; test: Neurotoxicity in mouse assessed as electrically-induced clonic seizures at 100 mg/kg, ip after 0.25 hrs by rotarod test; format: toxicity, organism-based; parameters: dose 100 mg/kg, route intraperitoneal; details: in vivo; outline: as §4
[19] = test system: Mus musculus; test: Anticonvulsant activity in mouse assessed as protection against subcutaneous pentylenetetrazole-induced seizures at 300 mg/kg, ip after 0.5 hrs; format: functional, organism-based; parameters: dose 300 mg/kg
[20] = test system: Mus musculus; test: Anticonvulsant activity in mouse assessed as protection against subcutaneous pentylenetetrazole-induced seizures at 100 mg/kg, ip after 4 hrs; format: functional, organism-based; parameters: dose 100 mg/kg
[21] = test system: Mus musculus; test: Anticonvulsant activity in mouse assessed as protection against subcutaneous pentylenetetrazole-induced seizures at 300 mg/kg, ip after 4 hrs; format: functional, organism-based; parameters: dose 300 mg/kg
[22] = test system: Mus musculus; test: Neurotoxicity in mouse assessed as minimum motor impairment at 30 mg/kg, ip after 0.5 hrs by rotarod test; format: toxicity, organism-based; parameters: dose 30 mg/kg, route intraperitoneal; details: in vivo; outline: as §3
[23] = test system: Mus musculus; test: Neurotoxicity in mouse assessed as minimum motor impairment at 300 mg/kg, ip after 0.5 hrs by rotarod test; format: toxicity, organism-based; parameters: dose 300 mg/kg, route intraperitoneal; details: in vivo; outline: as §3
[24] = test system: Mus musculus; test: Anticonvulsant activity in mouse assessed as protection against maximal electroshock-induced seizures at 30 mg/kg, ip after 0.5 hrs; format: functional, organism-based; parameters: dose 30 mg/kg; outline: as §2
[25] = test system: Mus musculus; test: Anticonvulsant activity in mouse assessed as protection against maximal electroshock-induced seizures at 100 mg/kg, ip after 4 hrs; format: functional, organism-based; parameters: dose 100 mg/kg; outline: as §2
[26] = Octanol-phosphate buffer partition coefficient, log P of the compound; format: physicochemical
Outline: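 Octanol and phosphate buffer partition run at room temperature (29 °C). After separation, the phases are membrane-filtered and drug in the aqueous phase is measured by UV. PC = (Ct − Ca)/Ca, where Ct is total drug concentration and Ca is aqueous-phase concentration.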

[27] = test system: Mus musculus; test: Anticonvulsant activity in mouse assessed as protection against electrically-induced seizure at 100 mg/kg, ip after 4 hrs by 6Hz psychomotor seizure test; format: functional, organism-based; parameters: dose 100 mg/kg; outline: as §1
[28] = test system: Mus musculus; test: Anticonvulsant activity in mouse assessed as protection against electrically-induced seizure at 100 mg/kg, ip after 2 hrs by 6Hz psychomotor seizure test; format: functional, organism-based; parameters: dose 100 mg/kg; outline: as §1
[29] = test system: Mus musculus; test: Anticonvulsant activity in mouse assessed as protection against maximal electroshock-induced seizures at 300 mg/kg, ip after 4 hrs; format: functional, organism-based; parameters: dose 300 mg/kg; outline: as §2

| Compound | Activity [1] | Activity [2] | Activity [3] | Activity [4] | Activity [5] | Activity [6] | Activity [7] | Activity [8] | Activity [9] | Activity [10] | Activity [11] | Activity [12] | Activity [13] | Activity [14] | Activity [15] | Activity [16] | Activity [17] | Activity [18] | Activity [19] | Activity [20] | further results |
| --- | --- | --- | --- | --- | --- | --- | --- | --- | --- | --- | --- | --- | --- | --- | --- | --- | --- | --- | --- | --- | --- |
| O=C(NC(=S)Nc1ccccc1)Nc1ccc2c(c1)C(=O)C(=O)N2Cc1ccccc1Cl | Active | inactive | inactive | Non-toxic | Active | inactive | Non-toxic | Active | Non-toxic | Active | inactive | inactive | Non-toxic | Non-toxic | Non-toxic | Non-toxic | Non-toxic | Non-toxic | Active | inactive | Activity [21]: inactive; Activity [22]: Non-toxic; Activity [23]: Non-toxic; Activity [24]: inactive; Activity [25]: Active; logP [26]: 3.18; Activity [27]: inactive; Activity [28]: inactive |
| COc1ccc(NC(=S)NC(=O)Nc2ccc3c(c2)C(=O)C(=O)N3Cc2ccccc2)cc1 | Active | inactive | inactive | Non-toxic | inactive | inactive | Non-toxic | Active | Non-toxic | Active | inactive | inactive | Non-toxic | Non-toxic | Non-toxic | Non-toxic | Non-toxic | Non-toxic | Active | inactive | Activity [29]: Active; Activity [21]: inactive; Activity [22]: Non-toxic; Activity [23]: Non-toxic; Activity [24]: inactive; Activity [25]: inactive; logP [26]: 2.39; Activity [27]: inactive; Activity [28]: inactive |
